ARNT TACC3 PPI: disruptors of human ARNT/TACC3 interaction. AlphaScreen His-ARNT PAS-B/GST-TACC3 binding, luminescence; TACC3 fragment carries E629A point mutation. Q9Y6A5. 390,000 tested, 0.66% active. inhibition, % at 9.99 µM;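 active = mean inhibition of replicates at least 50% and at least half of replicates each reaching 50%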
GRK2 inh: human GRK2 inhibition via aptamer displacement. bead flow cytometry, FAM-aptamer displacement from GRK2. inhibition of aptamer binding, % at 10 µM. AID 488847. 330,000 tested, 0.59% active. P25098;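 active = inhibition of aptamer binding above 40%, roughly 3 SD of noise, on plates passing a quality check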;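 note: median bead fluorescence of bound FAM aptamer so fluorescent compounds give negative values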
Target sequence (P25098 whole entry, looked up): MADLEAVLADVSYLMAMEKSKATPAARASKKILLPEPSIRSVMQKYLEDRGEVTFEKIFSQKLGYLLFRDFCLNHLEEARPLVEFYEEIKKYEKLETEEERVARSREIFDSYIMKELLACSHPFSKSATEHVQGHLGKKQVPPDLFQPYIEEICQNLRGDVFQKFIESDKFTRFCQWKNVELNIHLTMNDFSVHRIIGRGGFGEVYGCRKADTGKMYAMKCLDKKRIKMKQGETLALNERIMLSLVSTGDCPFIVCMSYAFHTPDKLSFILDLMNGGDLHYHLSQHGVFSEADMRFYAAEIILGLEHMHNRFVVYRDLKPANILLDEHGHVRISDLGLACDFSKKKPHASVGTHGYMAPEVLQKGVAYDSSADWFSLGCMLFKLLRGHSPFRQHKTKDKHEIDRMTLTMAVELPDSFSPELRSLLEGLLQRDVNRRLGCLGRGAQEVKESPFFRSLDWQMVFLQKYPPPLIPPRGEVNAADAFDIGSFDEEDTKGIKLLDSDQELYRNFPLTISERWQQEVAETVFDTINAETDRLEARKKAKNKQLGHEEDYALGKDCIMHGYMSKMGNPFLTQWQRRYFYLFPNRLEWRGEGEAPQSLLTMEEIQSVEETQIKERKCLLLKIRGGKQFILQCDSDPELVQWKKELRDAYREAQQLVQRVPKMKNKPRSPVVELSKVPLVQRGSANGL
CAL PDZ FP-1: CAL PDZ (human) peptide binding inhibition; Q9HD26; inhibition, % at 24.9 µM; purified CAL PDZ, TMR-peptide fluorescence polarization, 1 h; AID 602252; 300,000 tested, 0.92% active;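 active = mean inhibition of at least 30% with at least half of replicates also reaching 30%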
Tn7 DDE FP: inhibitors of Tn7 peptide binding to human fibrin DD(E) | FP displacement of FITC-Tn7 peptide from fibrin DD(E); 0% = median of compound wells per plate | inhibition, % at 8.3 µM | 370,000 tested, 0.13% active | AID 720508;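 active = inhibition above the mean of compounds falling within the control limits plus 3 SD of them, cut at about 14% in these data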
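Assay system: Fibrin-DD(E) protein isolated from polymerized human fibrin clots; read-out basis: percent inhibition; medium: Tris/NaCl/CaCl2 buffer, pH 7.8; signal: FP measurement; incubation: 10 min plus 3 h, room temperature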
CAL PDZ FP-2: human CAL PDZ-peptide interaction inhibition; 330,000 tested, 0.02% active; inhibition, % at 20 µM; purified CAL PDZ, TMR-peptide fluorescence polarization, 1 h; Q9HD26;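 active = highest replicate inhibition of at least 40%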
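System: tagged CAL PDZ domain. Schedule: 1 h room-temperature incubation prior to read. Signal: fluorescence polarization (mP). Measure: percent inhibition from loss of millipolarization.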
DDE Tn6 FP inh: inhibitors of Tn6 peptide binding to human fibrin DD(E). Fibrin DD(E) TRITC-Tn6 fluorescence polarization displacement. inhibition, % at 8.3 µM. 370,000 tested, 0.21% active. AID 720509;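 active = inhibition above a per-campaign cutoff: mean of compounds within control limits plus 3 SD, cut at about 15% in these data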
GRK2 inh confirm: human GRK2 inhibition confirmation, cherry pick 1; shares compounds with GRK2 inh; bead-bound GRK2, FAM-aptamer displacement, flow cytometry; aptamer displacement, % at 10 µM; 2,000 tested, 4% active; AID 504451;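 active = aptamer displacement above 40%, near three times the noise of non-fluorescent compounds, on plates passing quality checks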;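 note: negative values mostly reflect intrinsic compound fluorescence rather than true enhancement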
FAM quench CP1: aptamer fluorescence quenching in GRK2 counter-screen | shares compounds with GRK2 inh | Carboxyfluorescein RNA aptamer on beads, flow cytometry quenching; active compounds read low | fluorescence response (% of DMSO), % at 10 µM | 2,000 tested, under 10 active;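 active = compounds that quench the bead-bound fluorescent RNA probe, cutting fluorescence to under half of the solvent control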;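 note: counterscreen run without GRK2 so only probe quenching by compound is measured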
GRK2 confirm 2: confirmation of human GRK2 inhibitors binding RNA aptamer site; shares compounds with GRK2 inh; bead-bound GRK2, FAM-aptamer displacement, flow cytometry; inhibition of aptamer binding, % at 10 µM; 360 tested, under 10 active;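 active = inhibition of aptamer binding above 40%, about triple the noise seen with nonglowing compounds, on plates passing quality control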;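 note: negative values mostly come from compounds that fluoresce themselves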
FAM quench SP: quenches fluorescent RNA aptamer, GRK2 hit artifact; shares compounds with GRK2 inh; carboxyfluorescein RNA aptamer beads, flow cytometry quenching; active compounds read low; fluorescence response vs DMSO, % at 10 µM; 360 tested, under 10 active;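 active = response vs DMSO under 50%, meaning signal dropped by over half, treated as fluorescence quencher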;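 note: labelled aptamer on streptavidin beads without GRK2 as a quench counter-screen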
Large screens that a line does not name were inactive (follow-up assays come after a bar, where shown). In the library only some 1.8% were active in any assay of this set; here they are far more common.

Cc1c(NC(=O)OCCNC(=O)Nc2ccccc2)sc(=S)n1C	none
COCCNC(=O)c1ccccc1N(Cc1ccccc1)S(=O)(=O)c1ccc(C)cc1	none | GRK2 inh confirm inactive | FAM quench CP1 inactive
C[C@H](CO)N1C[C@H](C)[C@H](CN(C)Cc2ccc(C(F)(F)F)cc2)OCc2cnnn2CCCC1=O	none (no result: GRK2 inh, CAL PDZ FP-1, Tn7 DDE FP, CAL PDZ FP-2, DDE Tn6 FP inh)
COc1ccc([C@@H]2CC=C(C(=O)O)[C@H](c3ccc(Cl)cc3)N2S(=O)(=O)c2ccc(Cl)cc2)cc1	GRK2 inh 49 | GRK2 inh confirm inactive | FAM quench CP1 inactive
C[C@H](CO)N1C[C@H](C)[C@H](CN(C)S(=O)(=O)c2ccccc2)OCCCC[C@H](C)Oc2ccc(NC(=O)CCC(F)(F)F)cc2C1=O	none (no result: GRK2 inh, CAL PDZ FP-1, Tn7 DDE FP, CAL PDZ FP-2, DDE Tn6 FP inh)
CCCCCCCCN1CN2Cc3cc(OC)ccc3C2CS1(=O)=O (stereo not drawn)	none (no result: ARNT TACC3 PPI, GRK2 inh, CAL PDZ FP-1, CAL PDZ FP-2)
Cc1occc1C(=O)NNC(=S)Nc1ccccc1C(F)(F)F	none
CCCN(CC(=O)Nc1ccccc1C)C(=O)C1CC(=O)N(c2cccc(C)c2C)C1 (stereo not drawn)	none | GRK2 inh confirm inactive | FAM quench CP1 inactive
CC(=O)N1c2ccc(S(=O)(=O)NCCC(=O)NCCc3ccc(C)cc3)cc2CC1C (stereo not drawn)	none
O=C(C[C@H]1CC[C@H]2[C@@H](COC[C@@H](O)CN2C(=O)Nc2ccc(F)cc2)O1)NCCc1ccccc1	none (no result: GRK2 inh, CAL PDZ FP-1, Tn7 DDE FP, CAL PDZ FP-2, DDE Tn6 FP inh)
CC(C)Oc1ccc(CNCC2(O)CCOC(C)(C)C2)cc1 (stereo not drawn)	GRK2 inh 57 | GRK2 inh confirm inactive | FAM quench CP1 inactive
COC(=O)\C(C(C)=O)=C(/C=C/C=C/C=C/N(C)C)N(C)C	GRK2 inh 71 | GRK2 inh confirm inactive | FAM quench CP1 inactive
CCCC(=O)Nc1ccc2c(c1)C(=O)N(C)[C@H]1CC[C@H](CC(=O)NCC(F)(F)F)O[C@@H]1CO2	none (no result: GRK2 inh, CAL PDZ FP-1, Tn7 DDE FP, CAL PDZ FP-2, DDE Tn6 FP inh)
Cc1cc(C)n(-c2nc(NCCO)c3c4c(sc3n2)CCCC4)n1	none
CN(C)C(=O)c1cccc(-c2ccc3c(c2)[C@H]2[C@H](CCN2C(=O)Cc2ccccn2)[C@H](CO)N3C)c1	none (no result: GRK2 inh, CAL PDZ FP-1, Tn7 DDE FP, CAL PDZ FP-2, DDE Tn6 FP inh)
CCc1ccc(NC(=S)NCc2cccnc2)cc1	none
C[C@@H]1CN([C@@H](C)CO)C(=O)Cc2cc(NS(C)(=O)=O)ccc2O[C@@H]1CN(C)S(=O)(=O)c1cn(C)cn1	none (no result: GRK2 inh, CAL PDZ FP-1, Tn7 DDE FP, CAL PDZ FP-2, DDE Tn6 FP inh)
C[C@@H]1CN([C@@H](C)CO)C(=O)c2cc(-c3cncnc3)cnc2O[C@H]1CN(C)Cc1ccc(F)cc1	none (no result: GRK2 inh, CAL PDZ FP-1, Tn7 DDE FP, CAL PDZ FP-2, DDE Tn6 FP inh)
O=C(O)C1C2C=CC(C3CC23)C1C(=O)O (stereo not drawn)	none | GRK2 confirm 2 inactive | FAM quench SP inactive
CC(=O)N1CCC(C(=O)NCCOc2cccc(C)c2)CC1	GRK2 inh 65 (no result: ARNT TACC3 PPI) | GRK2 inh confirm inactive | FAM quench CP1 inactive
CO[C@@H]1CN(C)C(=O)c2ccc(NC(=O)C3CCC3)cc2OC[C@@H](C)N(C)C[C@H]1C	none (no result: GRK2 inh, CAL PDZ FP-1, Tn7 DDE FP, CAL PDZ FP-2, DDE Tn6 FP inh)
CCCn1c(=O)c2c(nc3n2CC(C)CN3Cc2ccccc2)n(C)c1=O (stereo not drawn)	none
Cc1ccc(-c2cnc3c(c2)C(=O)N([C@H](C)CO)C[C@@H](C)[C@H](CN(C)CC2CCCC2)O3)cc1	none (no result: GRK2 inh, CAL PDZ FP-1, Tn7 DDE FP, CAL PDZ FP-2, DDE Tn6 FP inh)

Assay outcomes (PubChem BioAssay)
